Experimental data reported in ChEMBL document CHEMBL2146414, “Lignan derivatives from Krameria lappacea roots inhibit acute inflammation in vivo and pro-inflammatory mediators in vitro” (J Nat Prod, 2011).
Calls of active or inactive are those of the source. The calls are words filed in the database; no cut-off is given here.

How the values were obtained:
Mus musculus [1] = assay: Antiinflammatory activity in CD1 mouse ear dermatitis model assessed as inhibition of Croton oil-induced ear edema at 1 umol administered topically per cm'2 of ear measured after induction of dermatitis relative to untreated control; assay type: functional
Outline: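 Male CD-1 mice (28–32 g), anesthetized with ketamine 145 mg/kg i.p.; right ear (about 1 cm2) given 80 μg croton oil in 15 μL acetone, with test substance co-applied in acetone; left ear left untreated. Controls received irritant only. 6 mm punches taken from both ears; edema = weight difference treated minus untreated; % inhibition vs controls. ID50 by graphic interpolation of log dose–effect curves; ANOVA with Dunnett's test.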

Mus musculus [2] = assay: Antiinflammatory activity in CD1 mouse ear dermatitis model assessed as inhibition of Croton oil-induced ear edema administered topically per cm'2 of ear measured after induction of dermatitis relative to untreated control; assay type: functional
[3] = target: T1, Inhibitor of nuclear factor kappa-B kinase subunit beta (Homo sapiens) (UniProt O14920); assay: Inhibition of human IKK2 assessed as reduction in substrate phosphorylation at 10 uM by ELISA
T1 sequence (whole entry): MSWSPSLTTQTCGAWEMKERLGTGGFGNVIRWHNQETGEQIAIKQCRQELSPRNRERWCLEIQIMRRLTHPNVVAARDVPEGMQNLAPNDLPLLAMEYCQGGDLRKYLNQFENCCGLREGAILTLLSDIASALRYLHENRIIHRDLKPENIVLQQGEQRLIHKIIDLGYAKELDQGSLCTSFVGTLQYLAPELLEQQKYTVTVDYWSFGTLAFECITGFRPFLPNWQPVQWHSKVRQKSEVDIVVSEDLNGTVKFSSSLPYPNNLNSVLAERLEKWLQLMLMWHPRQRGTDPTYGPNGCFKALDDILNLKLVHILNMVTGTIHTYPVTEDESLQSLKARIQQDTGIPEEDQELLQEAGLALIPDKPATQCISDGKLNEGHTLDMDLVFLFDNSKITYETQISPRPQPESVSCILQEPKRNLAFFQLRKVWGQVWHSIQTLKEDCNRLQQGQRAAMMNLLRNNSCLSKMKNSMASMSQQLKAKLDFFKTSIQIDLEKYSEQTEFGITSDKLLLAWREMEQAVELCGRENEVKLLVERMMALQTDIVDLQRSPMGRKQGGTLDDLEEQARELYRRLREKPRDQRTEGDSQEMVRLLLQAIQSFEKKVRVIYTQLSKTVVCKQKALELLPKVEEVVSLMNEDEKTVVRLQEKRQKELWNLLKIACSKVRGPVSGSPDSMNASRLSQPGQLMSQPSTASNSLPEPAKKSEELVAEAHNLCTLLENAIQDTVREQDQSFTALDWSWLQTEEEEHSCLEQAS

[4] = tested on: Radical scavenging activity; assay: Antioxidant activity assessed as DPPH free radical scavenging activity up to 100 uM after 30 mins by spectrophotometry; assay type: functional
[5] = target: T2, Prostaglandin G/H synthase 2 (Ovis aries, UniProt P79208); assay: Inhibition of sheep placental COX2 assessed as PGE2 production by enzyme immunoassay
T2 sequence (P79208 whole entry): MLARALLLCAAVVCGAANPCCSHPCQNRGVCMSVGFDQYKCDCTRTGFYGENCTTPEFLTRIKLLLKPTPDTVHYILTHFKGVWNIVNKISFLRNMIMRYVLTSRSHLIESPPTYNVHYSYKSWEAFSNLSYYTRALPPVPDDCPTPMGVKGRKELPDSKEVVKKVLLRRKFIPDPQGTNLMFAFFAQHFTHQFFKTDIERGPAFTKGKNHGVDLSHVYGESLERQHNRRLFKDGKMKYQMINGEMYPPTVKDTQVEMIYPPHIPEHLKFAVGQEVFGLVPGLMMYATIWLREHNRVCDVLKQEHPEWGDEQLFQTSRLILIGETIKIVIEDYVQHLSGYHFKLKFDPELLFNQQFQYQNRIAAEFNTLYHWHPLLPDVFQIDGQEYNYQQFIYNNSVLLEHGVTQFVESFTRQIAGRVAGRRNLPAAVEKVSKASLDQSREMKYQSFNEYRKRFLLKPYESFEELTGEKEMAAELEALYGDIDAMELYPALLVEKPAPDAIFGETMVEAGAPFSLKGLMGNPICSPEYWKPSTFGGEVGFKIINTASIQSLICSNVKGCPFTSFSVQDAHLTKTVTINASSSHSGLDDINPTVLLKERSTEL

[6] = target: T3, Polyunsaturated fatty acid 5-lipoxygenase (Homo sapiens, UniProt P09917); assay: Inhibition of 5-lipoxygenase in human neutrophils assessed as inhibition of LTB4 production
T3 sequence (P09917 whole entry): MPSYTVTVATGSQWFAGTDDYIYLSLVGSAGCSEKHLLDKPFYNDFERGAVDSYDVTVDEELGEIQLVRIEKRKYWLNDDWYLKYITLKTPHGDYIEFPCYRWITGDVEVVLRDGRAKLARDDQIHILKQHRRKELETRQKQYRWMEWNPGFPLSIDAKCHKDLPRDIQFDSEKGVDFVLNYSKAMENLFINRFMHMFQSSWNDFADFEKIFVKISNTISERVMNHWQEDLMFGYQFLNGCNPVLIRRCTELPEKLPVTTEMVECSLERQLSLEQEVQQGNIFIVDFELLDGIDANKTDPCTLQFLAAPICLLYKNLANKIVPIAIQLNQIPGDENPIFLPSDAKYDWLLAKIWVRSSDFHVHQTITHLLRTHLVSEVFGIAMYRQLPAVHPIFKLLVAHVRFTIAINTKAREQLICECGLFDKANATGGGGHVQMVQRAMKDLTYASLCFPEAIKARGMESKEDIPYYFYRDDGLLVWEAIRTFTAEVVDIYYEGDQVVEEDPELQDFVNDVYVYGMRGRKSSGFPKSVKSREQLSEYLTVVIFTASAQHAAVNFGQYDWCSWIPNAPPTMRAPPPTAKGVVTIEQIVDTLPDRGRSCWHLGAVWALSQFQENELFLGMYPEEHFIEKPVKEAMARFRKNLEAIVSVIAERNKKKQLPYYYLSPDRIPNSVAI
Outline: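 Stimulated human neutrophilic granulocytes; 5-LO-mediated LTB4 formation measured; samples dissolved in ethanol. IC50 from at least three concentrations, duplicates, at least three independent experiments, by nonlinear regression.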

Prostaglandin E synthase = target: T4, Prostaglandin E synthase (Homo sapiens, UniProt O14684); assay: Inhibition of mPGES1 in IL-1beta treated human A549 cell microsomal membrane assessed as inhibition of PGE2 formation incubated for 15 mins before addition of PGH2 by RP-HPLC method; assay type: microsomes, Microsome
T4 sequence (O14684 whole entry): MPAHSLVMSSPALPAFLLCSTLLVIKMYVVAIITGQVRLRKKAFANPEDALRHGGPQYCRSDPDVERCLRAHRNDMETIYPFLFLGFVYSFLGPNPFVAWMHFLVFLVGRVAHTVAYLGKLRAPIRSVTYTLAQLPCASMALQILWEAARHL

[7] = tested on: Radical scavenging activity; assay: Antioxidant activity assessed as DPPH free radical scavenging activity after 30 mins by spectrophotometry; assay type: functional

SMILES	inhibition (INH) (Mus musculus [1]) [%]	ID50 (Mus musculus [2]) [umol/cm2]	inhibition [3]	Activity [4]	IC50 [5] [µM]	IC50 [6] [µM]	IC50 (Prostaglandin E synthase) [µM]	IC50 [7]	IC50 ([7]; read-out: IC50) [µM]
C/C=C/c1ccc2oc(-c3ccc(O)cc3)cc2c1	74	0.44	inactive	inactive	2	> 50	5.3		
C/C=C/c1ccc2oc(-c3ccc(O)cc3OC)cc2c1 [RATANIAPHENOL III]	70	0.48	inactive		7.6	> 50	13.5	Dose-dependent effect	36.3
C/C=C/c1ccc2oc(-c3ccc(O)cc3)c(C)c2c1 [RATANIAPHENOL II]	75	0.4	inactive	inactive	1.7	> 50	11		
COc1cc(O)ccc1-c1cc2cc(CCCO)ccc2o1	75	0.45	inactive		> 50	41.4	> 50	Dose-dependent effect	37.7
COc1ccc(-c2cc3cc(CCCO)ccc3o2)c(O)c1	67	0.36	inactive		> 50	27.2	42	Dose-dependent effect	42.3
C/C=C/c1ccc2oc(-c3ccc(O)cc3O)cc2c1	64	0.6	inactive		7.1	> 50	7.4	Dose-dependent effect	22.1
C/C=C/c1ccc2oc(-c3ccc(OC)cc3O)cc2c1 [RATANIAPHENOL I]	64	0.57	inactive		> 50	> 50	13	Dose-dependent effect	24.2
C[C@@H]1[C@H](C)[C@@H](c2ccc(O)cc2)O[C@H]1c1ccc(O)cc1	72	0.36	inactive	inactive	> 50	> 50	> 50		
C[C@@H]1[C@H](C)[C@@H](c2ccc(O)cc2)O[C@@H]1c1ccc(O)cc1	67	0.46	inactive	inactive	> 50	> 50	> 50		
C/C=C/c1ccc2c(c1)[C@H](CO)[C@@H](c1ccc(O)cc1)O2	75	0.42	inactive	inactive	> 50	> 50	39.5		
C/C=C/c1ccc2c(c1)[C@@H](C)[C@H](c1ccc(O)cc1)O2	81		inactive	inactive	> 50	18.4	19.5		
